According to ChEMBL document CHEMBL3102705, “Design, synthesis and investigation on the structure-activity relationships of N-substituted 2-aminothiazole derivatives as antitubercular agents” (Eur J Med Chem, 2014):
≈ marks a conversion by molar mass, not a printed value.

Tests used:
[1] = system: Mycobacterium tuberculosis; assay: Antitubercular activity against Mycobacterium tuberculosis H37Rv ATCC 27294 assessed as growth inhibition after 16 to 24 hrs by microplate-Alamar Blue assay; format: functional
Outline: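 MIC against M. tuberculosis H37Rv (ATCC 27294), actively replicating, by microplate Alamar Blue assay.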

[2] = Selectivity index, ratio of IC50 for African green monkey Vero cells to MIC for Mycobacterium tuberculosis H37Rv ATCC 27294; format: toxicity, cell-based; conditions: read-out: Selectivity Index
Outline: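 Selectivity index calculated as the Vero cell cytotoxicity IC50 divided by the MABA MIC against H37Rv. Cytotoxicity was measured on Vero cells.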

[3] = system: Vero; assay: Cytotoxicity against African green monkey Vero cells assessed as cell viability after 72 hrs by MTS assay; format: cell-based; conditions: Chlorocebus sabaeus
Outline: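 Value reported as an IC50 against Vero cells.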

[4] = system: Mycobacterium tuberculosis; assay: Antitubercular activity against recombinant Mycobacterium tuberculosis H37Rv ATCC 27294 expressing Vibrio harveyii luciferase gene with acetamidase promoter assessed as reduction of metabolic recovery after 10 days by low-oxygen recovery assay; format: functional; conditions: H37Rv ATCC 27294, 240 h
Outline: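 Low oxygen recovery assay on H37Rv (ATCC 27294), used as an in vitro model of nonreplicating persistent M. tuberculosis. Each MIC is a single measurement.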

[5] = system: Mycobacterium tuberculosis; assay: Ratio of MIC for Mycobacterium tuberculosis H37Rv ATCC 27294 expressing Vibrio harveyii luciferase gene with acetamidase promoter by low-oxygen recovery assay to MIC for Mycobacterium tuberculosis H37Rv ATCC 27294 by microplate-Alamar Blue assay; format: functional

SMILES	MIC [1]	further results
Cc1ccc(C(=O)Nc2nc(-c3cc(C(F)(F)F)ccc3F)cs2)cc1	> 128 µM	–
Cc1ccc(Nc2nc(C)cs2)cc1	> 128 µM	–
Cc1ccc(Nc2nc(-c3ccc(C)cc3)cs2)cc1	> 128 µM	–
Cc1ccc(Nc2nc(-c3ccc(Cl)cc3)cs2)cc1	> 128 µM	–
COc1ccc(-c2csc(Nc3cc(Cl)cc(Cl)c3)n2)cc1	15.6 µM (≈ 5.48 µg/mL)	–
Cc1ccc(CNc2nc(-c3cc(C(F)(F)F)ccc3F)cs2)cc1	> 128 µM	–
Cc1cc(C)cc(Nc2nc(-c3cc(C(F)(F)F)ccc3F)cs2)c1	30.1 µM (≈ 11 µg/mL)	–
Fc1ccc(C(F)(F)F)cc1-c1csc(Nc2cc(Cl)cc(Cl)c2)n1	15 µM (≈ 6.11 µg/mL)	selectivity ratio [2]: 3.3; IC50 [3]: 50 µM; MIC [4]: 15.2 µM
Cc1ccccc1Nc1nc(-c2cc(C(F)(F)F)ccc2F)cs1	35.1 µM (≈ 12.4 µg/mL)	–
Fc1ccc(C(F)(F)F)cc1-c1csc(Nc2ccc(Cl)cc2)n1	19.2 µM (≈ 7.16 µg/mL)	selectivity ratio [2]: 2.4; Ratio [5]: 2; IC50 [3]: 46.6 µM; MIC [4]: 31.5 µM
Clc1cc(Cl)cc(Nc2nc3c(s2)Cc2ccccc2-3)c1	> 128 µM	–
Cc1cccc(Nc2nc(-c3cc(C(F)(F)F)ccc3F)cs2)c1	29.8 µM (≈ 10.5 µg/mL)	–
Fc1ccc(C(F)(F)F)cc1-c1csc(N(Cc2ccccc2)c2cc(Cl)cc(Cl)c2)n1	> 128 µM	–
CCN(c1cc(Cl)cc(Cl)c1)c1nc(-c2cc(C(F)(F)F)ccc2F)cs1	> 128 µM	–
CC(=O)N1CCN(c2nc(-c3cc(C(F)(F)F)ccc3F)cs2)CC1	118 µM (≈ 44 µg/mL)	–
Cc1ccc(N(C)c2nc(-c3cc(C(F)(F)F)ccc3F)cs2)cc1	31.7 µM (≈ 11.6 µg/mL)	IC50 [3]: > 128 µM
Fc1ccc(C(F)(F)F)cc1-c1csc(Nc2ccc(Cl)cc2Cl)n1	> 128 µM	–
CO[C@H]1/C=C/O[C@@]2(C)Oc3c(C)c(O)c4c(O)c(c(/C=N/N5CCN(C)CC5)c(O)c4c3C2=O)NC(=O)/C(C)=C\C=C\[C@H](C)[C@H](O)[C@@H](C)[C@@H](O)[C@@H](C)[C@H](OC(C)=O)[C@@H]1C [RIFAMPIN]	0.1 µM (≈ 0.0823 µg/mL)	–
Fc1ccc(C(F)(F)F)cc1-c1csc(N2CCCCC2)n1	56.5 µM (≈ 18.7 µg/mL)	–
Cc1ccc(Nc2nc(-c3ccc(C(F)(F)F)cc3)cs2)cc1	> 128 µM	–
Cc1ccc(Nc2nc(-c3cc(C(F)(F)F)ccc3F)cs2)cc1	27.5 µM (≈ 9.69 µg/mL)	selectivity ratio [2]: 3.4; IC50 [3]: 92.4 µM
Cc1ccc(Nc2ncc(-c3ccccc3)s2)cc1	> 128 µM	–
COc1ccc(-c2csc(Nc3ccc(C)cc3)n2)cc1	13 µM (≈ 3.85 µg/mL)	Ratio [5]: 2; IC50 [3]: > 128 µM; MIC [4]: 31.8 µM

SMILES	MIC [1]	further results
O=[N+]([O-])c1cn2c(n1)OC[C@@H](OCc1ccc(OC(F)(F)F)cc1)C2 [PRETOMANID]	0.8 µM (≈ 0.287 µg/mL)	–
Fc1ccc(C(F)(F)F)cc1-c1csc(Nc2cccc(Cl)c2)n1	30.1 µM (≈ 11.2 µg/mL)	–
Cc1ccc(Nc2nc(-c3cc(C(F)(F)F)ccc3F)cs2)c(C)c1	30.8 µM (≈ 11.3 µg/mL)	–
Clc1cc(Cl)cc(Nc2nc3c(s2)-c2ccccc2C3)c1	> 128 µM	–
Clc1cc(Cl)cc(Nc2nc(-c3ccccc3)c(Cc3ccccc3)s2)c1	20 µM (≈ 8.23 µg/mL)	IC50 [3]: 82.7 µM
Cc1ccc(Nc2nc(-c3cc(C(F)(F)F)ccc3F)cs2)c(Cl)c1	> 128 µM	–
Cc1sc(Nc2cc(Cl)cc(Cl)c2)nc1-c1ccccc1	28.9 µM (≈ 9.69 µg/mL)	–
Fc1ccc(C(F)(F)F)cc1-c1csc(NC2CCCCC2)n1	30.3 µM (≈ 10.4 µg/mL)	–
Fc1ccc(Nc2nc(-c3cc(C(F)(F)F)ccc3F)cs2)cc1	59.5 µM (≈ 21.2 µg/mL)	–
Fc1ccc(Nc2nc3c(s2)Cc2ccccc2-3)cc1	> 128 µM	–
Cc1ccc2c(ccn2-c2nc(-c3cc(C(F)(F)F)ccc3F)cs2)c1	> 128 µM	–
CN[C@@H]1[C@H](O[C@H]2[C@H](O[C@H]3[C@H](O)[C@@H](O)[C@H](N=C(N)N)[C@@H](O)[C@@H]3N=C(N)N)O[C@@H](C)[C@]2(O)C=O)O[C@@H](CO)[C@H](O)[C@H]1O [STREPTOMYCIN]	0.3 µM (≈ 0.174 µg/mL)	–
Clc1cc(Cl)cc(Nc2nc(-c3ccccc3)c(-c3ccccc3)s2)c1	> 128 µM	–
Cc1ccc(Nc2nc(-c3ccccc3Cl)cs2)cc1	> 128 µM	–
Clc1cc(Cl)cc(Nc2nc3c(s2)CCc2ccccc2-3)c1	43.3 µM (≈ 15 µg/mL)	–
Fc1ccc(C(F)(F)F)cc1-c1csc(Nc2ccccc2Cl)n1	> 128 µM	–
CN(C)c1nc(-c2cc(C(F)(F)F)ccc2F)cs1	> 128 µM	–
NNC(=O)c1ccncc1 [ISONIAZID]	0.4 µM (≈ 0.0549 µg/mL)	–
Fc1ccc(C(F)(F)F)cc1-c1csc(Nc2ccncc2)n1	> 128 µM	–
Cc1ccc(Nc2nc(-c3ccccc3)cs2)cc1	63.8 µM (≈ 17 µg/mL)	–
Clc1cc(Cl)cc(Nc2nc(-c3ccccc3)cs2)c1	28.6 µM (≈ 9.19 µg/mL)	–
Cc1ccc(Nc2nc(-c3ccc(O)cc3)cs2)cc1	> 128 µM	–
